TRPC4 act: TRPC4 (mouse) channel activation. B-score at 10 µM. 310,000 tested, 0.49% active. HEK293 TRPC4beta/mu-opioid, Fluo4 calcium fluorescence; active compounds read high. AID 2237. Q9QUQ5;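 active means B-score above 5 SD of library B-scores, and initial fluorescence ratio not above library mean plus 5 SD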;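 further: positive B-score marks a calcium rise read as TRPC4 activation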
Target sequence (Q9QUQ5 whole entry, looked up): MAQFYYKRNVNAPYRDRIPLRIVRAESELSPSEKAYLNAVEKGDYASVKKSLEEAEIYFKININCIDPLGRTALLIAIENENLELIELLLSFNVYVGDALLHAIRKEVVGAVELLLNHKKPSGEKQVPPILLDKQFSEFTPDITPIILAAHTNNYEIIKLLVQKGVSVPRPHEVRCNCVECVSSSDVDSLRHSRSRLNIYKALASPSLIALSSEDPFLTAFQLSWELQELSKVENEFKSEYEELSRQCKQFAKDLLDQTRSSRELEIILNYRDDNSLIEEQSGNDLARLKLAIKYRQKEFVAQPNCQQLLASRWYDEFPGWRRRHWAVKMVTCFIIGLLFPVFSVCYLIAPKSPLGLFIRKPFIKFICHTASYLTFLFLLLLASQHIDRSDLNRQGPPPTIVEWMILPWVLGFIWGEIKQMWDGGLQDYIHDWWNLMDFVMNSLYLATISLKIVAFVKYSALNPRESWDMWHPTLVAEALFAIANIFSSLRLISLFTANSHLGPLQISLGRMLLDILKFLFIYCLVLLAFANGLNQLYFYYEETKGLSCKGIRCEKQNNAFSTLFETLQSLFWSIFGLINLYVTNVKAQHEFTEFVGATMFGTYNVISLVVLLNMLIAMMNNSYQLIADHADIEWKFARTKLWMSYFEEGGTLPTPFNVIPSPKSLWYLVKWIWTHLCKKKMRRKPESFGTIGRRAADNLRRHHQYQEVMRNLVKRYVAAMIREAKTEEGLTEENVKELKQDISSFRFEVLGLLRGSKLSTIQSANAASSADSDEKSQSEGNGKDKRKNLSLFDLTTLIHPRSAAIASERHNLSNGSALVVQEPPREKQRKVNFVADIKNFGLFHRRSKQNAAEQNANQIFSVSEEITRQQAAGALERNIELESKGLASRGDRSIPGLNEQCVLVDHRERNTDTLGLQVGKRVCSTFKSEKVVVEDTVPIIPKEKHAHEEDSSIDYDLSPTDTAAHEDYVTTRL
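Assay system: HEK293 cells stably co-expressing mouse TRPC4beta and mu-opioid receptor / Timing: Fluo4 dye loading 45 min at room temperature, 110 s recording / Signal: Fluo4 calcium-sensitive dye fluorescence, kinetic, 1 Hz baseline / Read-out: integrated baseline-normalised fluorescence ratio, converted to per-well B score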
TRPC4 PAM: allosteric potentiators of mouse TRPC4 channel; Q9QUQ5; HEK293 TRPC4beta/mu-opioid, DAMGO EC20, Fluo-4 Ca2+ flux; active compounds read high; B-score at 10 µM; 310,000 tested, 0.42% active; AID 2227;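 active means B-score of calcium response area above 5 SD of library B-scores, with initial fluorescence ratio within 5 SD of library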;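 further: B-score of integrated fluorescence ratio over time as area under calcium response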
TRPC6 act: activators of mouse TRPC6 channel; Q61143; HEK293-TRPC6 membrane potential dye fluorescence; active compounds read high; B-score at 10 µM; 310,000 tested, 0.13% active; AID 2550;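 active means B-score of the integrated fluorescence ratio above library mean plus 3 SD, and starting fluorescence ratio within library mean plus 5 SD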;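 further: higher score means more depolarization so channel activation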
TRPC6 inhibitor: inhibitors of mouse TRPC6 channel | B-score at 10 µM | Q61143 | HEK293-TRPC6, membrane potential dye, ACh-evoked depolarization; active compounds read low | 310,000 tested, 1.1% active;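 active means B-score under library mean minus 3 SD, initial fluorescence not abnormally high, positive integrated signal ratio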;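 further: B-score derived from integrated fluorescence ratio over the kinetic read; more negative B-score means stronger inhibition of depolarization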
TRPC4 inh: TRPC4 (mouse) channel inhibition | Q9QUQ5 | HEK293 TRPC4beta/mu-opioid, DAMGO-evoked Fluo4 calcium flux; active compounds read low | B-score at 10 µM | 300,000 tested, 0.39% active | AID 2247;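 active means B-score over 3 SD under the library average, no early fluorescence shift, positive overall ratio signal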
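Assay system – HEK293 line stably carrying TRPC4beta and mu-opioid receptor · Doses – single dose · Detection – Fluo4 calcium-dye fluorescence, kinetic read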
Starred values were filed as active, the others as inactive; i = inactive; · = no result given. Only some compounds are listed: those with a hit (about 2.3% of all), similar ones and a draw of the others.

SMILES	TRPC4 act	TRPC4 PAM	TRPC6 act	TRPC6 inhibitor	TRPC4 inh
O=C(CC12CC3CC(CC(C3)C1)C2)N1CCN(S(=O)(=O)c2cccs2)CC1	i	i	i	i	i
Cc1ccc(-n2c(SCC(=O)Nc3cccc(S(=O)(=O)NC4=NCCCCC4)c3)nc3ccccc3c2=O)cc1	72*	i	i	i	i
CC1CCN(C(C)C(=O)Nc2ccccc2-c2ccccc2)CC1 (stereo not given)	i	i	i	i	-7*
COc1ccc(OC2CCN(S(=O)(=O)c3ccccc3)CC2)cc1	i	13*	i	i	i
O=c1[nH][nH]c(-c2ccccc2)c1C=Nc1ccc(Cl)cc1	i	84*	i	i	i
C#CCNC(=O)C1=C[C@@H](c2cn(C(C)=O)c3ccccc23)C[C@@H](OCc2ccc(CO)cc2)O1	i	i	i	i	i
Cc1nc(N2CCCCC2)sc1C(=O)c1ccc(SCCO)c([N+](=O)[O-])c1	i	i	i	i	i
CCOC(=O)c1ccc(NC(=S)N2CCSC2c2ccc(Br)cc2)cc1 (stereo not given)	i	43*	i	i	i
CCn1cnc2cc(NS(=O)(=O)c3ccc(OC)c(OC)c3)ccc21	i	i	i	i	i
O=C(Cc1ccccc1)NNc1c2ccccc2nc2ccccc12	i	i	i	i	i
CCOc1ccc(NC(=O)C(C)C(Cc2ccc(C)cc2)C(=O)O)cc1 (stereo not given)	i	i	i	i	i
CCOC(=O)C(C)c1n[nH]c(=O)c2ccccc12 (stereo not given)	i	13*	i	i	i
COc1ccc(NC(=O)C2CCCN(c3nn4c(=O)cc(C)nc4s3)C2)cc1 (stereo not given)	i	i	i	i	i
COc1cccc(/C=C/C(=O)NCc2ccc3c(c2)OCO3)c1	i	i	i	i	i
CC(C)(C)c1ccc(C(=O)NC(=S)NNC(=O)c2cccs2)cc1	339*	i	i	i	i
Cc1ccc(C(=O)OCC(=O)N(C)c2c(N)n(Cc3ccccc3)c(=O)[nH]c2=O)s1	i	i	i	i	i
CCCc1nc2ccccc2n1CCOc1ccccc1	i	i	i	i	-6*
Cc1ccc(-c2cc(C(=O)Nc3nccs3)c3ccccc3n2)o1	i	i	i	i	-7*
N=c1c(C(=O)NCc2ccccc2)cc2c(=O)n3ccccc3nc2n1Cc1ccco1	i	i	i	i	i
Cc1ccc2nc3c(c(N)c2c1)CCN3c1ccccc1	i	i	i	i	i
COc1ccc(/C=N/NC(=O)c2ccc(F)cc2)cc1CN1CCc2cc(OC)c(OC)cc2C1C (stereo not given)	i	i	i	i	-6*
CN1CCN(c2nc3c(c(=O)n(C)c(=O)n3C)n2Cc2cccc3ccccc23)CC1	i	i	i	i	i
COC(=O)c1ccccc1NC(=O)c1cnn2cccnc12	i	54*	i	i	i
Cc1ccsc1C(=O)N1CCN(c2ncc(C(F)(F)F)cc2Cl)CC1	i	i	i	i	i
COc1ccc2sc(N(CCN(C)C)C(=O)c3cc(Cl)sc3Cl)nc2c1	i	i	i	i	i
SMILES	TRPC4 act	TRPC4 PAM	TRPC6 act	TRPC6 inhibitor	TRPC4 inh
CC(=O)c1ccccc1OCC(O)CN1CCN(CCN2C(=O)c3cccc4cccc(c34)C2=O)CC1 (stereo not given)	i	i	i	i	i
Cc1nc2ccccc2n1Cc1ccc(Br)cc1	i	i	i	i	-6*
CCOC(=O)C1CCN(c2nc3ccccc3nc2C(C#N)C(=O)OC(C)COC)CC1 (stereo not given)	i	i	i	i	i
CCC(C)[C@H](Nc1nc(-c2ccccc2)nc2c1oc1ccccc12)C(=O)O (stereo not given in full)	i	i	i	i	-6*
CC(C)Oc1ccc(C(=O)NC2CCCCC2)cc1	i	i	i	i	i
COc1ccc(CNC(=O)CN(c2cccc([N+](=O)[O-])c2)S(C)(=O)=O)cc1	i	i	i	i	i
CCc1ccccc1OCCCCCNCCO	i	11*	i	i	i
CN(C)C(CNC(=O)CCc1nc2ccccc2s1)c1ccccc1 (stereo not given)	i	i	i	i	-7*
Cc1cc(C)c(C(=O)c2ccc(C(=O)N3CCCCC3)cc2)c(C)c1	i	16*	i	i	i
Cc1ccc(CS(=O)(=O)CCC(=O)NCCC2=CCCCC2)cc1	i	17*	i	i	i
CN(C)C(CNC(C(=O)Nc1ccc([N+](=O)[O-])cc1Br)c1ccccc1)c1ccccc1 (stereo not given)	74*	i	i	i	i
Nc1nonc1C(=O)NCCN=Cc1ccccc1O	71*	i	i	i	i
CC(C)(C)[C@]1(O)CCN2C[C@H]3c4ccccc4CCc4cccc(c43)[C@@H]2C1	61*	i	i	i	i
COc1cccc(OCc2cc(C(=O)N(C)Cc3nc4ccccc4[nH]3)no2)c1	i	i	i	i	i
CCOC(=O)N1CCN(C2CCCN(C(=O)c3ccccc3N(C)C)C2)CC1 (stereo not given)	i	i	i	i	i
CC(=O)c1ccc(N2C(=NC(=O)CCC3CCCC3)SC3CS(=O)(=O)CC32)cc1 (stereo not given)	i	i	i	i	i
Cc1ccc(NS(=O)(=O)c2ccc(N3CCN(c4ccc(O)cc4)CC3)c([N+](=O)[O-])c2)c(C)c1	i	26*	i	i	i
Clc1cc(/C=N\NC2=NCCN2)cc(Cl)n1	i	18*	i	i	i
CCOc1ccc(/C(O)=C2\C(=O)C(=O)N(CCOCCO)C2c2ccccc2OC)cc1 (stereo not given)	i	i	i	i	i
CCOC(=O)c1nnn(-c2nc(N3CCCC3)nc(N3CCCC3)n2)c1-c1ccccc1	i	i	i	i	i
Cc1cccc(OCCCCN2CCNCC2)c1	i	i	i	i	i
CC(C)n1c(=N)c(C(=O)NCCc2ccccc2)cc2c(=O)n3ccccc3nc21	i	i	i	-10.1*	i
CC(C)Cc1ccc(C(C)C(=O)Nc2ccc(O)cc2)cc1 (stereo not given)	52*	i	i	i	i
CCOc1ccc(CNC(=O)Nc2ccccc2)cc1	i	i	i	i	i
O=C(NCCNC1CCC(c2ccccc2)CC1)c1cccs1 (stereo not given)	158*	i	i	i	i

High-throughput results: PubChem BioAssay, Johns Hopkins Ion Channel Center
